ChEMBL document CHEMBL1155263, “Anti-tumor and anti-angiogenic activity of novel hydantoin derivatives: Inhibition of VEGF secretion in liver metastatic osteosarcoma cells” (Bioorg Med Chem, 2009)
Active and inactive are the calls of the source. The calls are words filed in the database; no cut-off is given here.

Legend:
LM8 = test: Antiproliferative activity against mouse LM8 cells after 48 hrs; type: functional, cell-based
In short: (§1)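 Cells seeded at 15,000/well and incubated overnight at 37 °C, then switched to medium containing compound in µg/mL concentrations. Incubation was 48 h at 37 °C, 5% CO2, then 2 h with WST-type TetraColor One. A450 gave % viability, reported as % inhibition of proliferation, mean of four replicates.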

LM8G7 [1] = test: Antiproliferative activity against mouse LM8G7 cells after 48 hrs; type: functional, cell-based; in short: as §1
LM8G7 [2] = test: (§2) Antiproliferative activity against VEGF expressing mouse LM8G7 cells assessed as cell index every 10 mins by RT-CES method; type: functional, cell-based
In short: (§3)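 LM8G7 seeded at 10,000 cells/well on electronic-sensing e-plates; about 24 h later, in log phase, medium with various compound concentrations or DMSO control was added. Impedance cell index was recorded every 10 min and plotted against time. IC50 was obtained by non-linear regression of concentration–response curves.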

[3] = as §2; type: functional, cell-based; in short: as §3
OVSAHO = test: Antiproliferative activity against human OVSAHO cells after 48 hrs; type: functional, cell-based; in short: as §1
SK-OV-3 = test: Antiproliferative activity against human SKOV3 cells after 48 hrs; type: functional, cell-based; in short: as §1
Endothelial cell = test: Antiangiogenic activity in mouse endothelial cells assessed as inhibition of tube formation at 50 uM after 18 hrs by microscopic analysis in presence of VEGF; type: functional, cell-based
In short: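 UV♀2 mouse endothelial cells, 100 µL suspension at 4 × 10⁵ cells/mL, seeded onto Matrigel solidified 30 min at 37 °C, with or without compound (50 µM) and VEGF (2 ng/mL); DMSO 0.1% vehicle. After 18 h, reorganization of the sub-confluent monolayer into capillary-like tubes in 3-D Matrigel was photographed by light microscopy.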

[4] = Inhibition of VEGF secretion in mouse LM8G7 cells at 56 uM after 48 hrs by immunoassay; type: functional; conditions: LM8G7, 48 h
In short: (§4)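 LM8G7 (1 × 10⁶ cells/well) in 6-well plates were incubated 24 h, then given serum-free medium with compound at 56, 102 or 204 µM for 48 h at 37 °C. Supernatant was centrifuged 5000 rpm, 5 min, 4 °C and protein measured by BCA. Mouse VEGF was quantified by sandwich ELISA against a recombinant VEGF standard (HRP detection, A450).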

[5] = Inhibition of VEGF secretion in mouse LM8G7 cells at 102 uM after 48 hrs by immunoassay; type: functional; conditions: LM8G7, 48 h; in short: as §4
[6] = Inhibition of VEGF secretion in mouse LM8G7 cells at 204 uM after 48 hrs by immunoassay; type: functional; conditions: LM8G7, 48 h; in short: as §4

SMILES	Activity (LM8)	Activity (LM8G7 [1])	Activity (LM8G7 [2])	IC50 [3]	Activity (OVSAHO)	Activity (SK-OV-3)	inhibition (Endothelial cell)	inhibition at 56 µM [4]	inhibition at 102 µM [5]	inhibition at 204 µM [6]
CS(=O)(=O)c1ccc(CN2C(=O)NC3(CC4CCC(C3)N4Cc3cccc(F)c3)C2=O)cc1 (stereo unspecified)	Active	Active	Dose-dependent effect	102 µM	Active	Active	–	–	–	–
CS(=O)(=O)c1ccc(CN2C(=O)NC3(CC4CCC(C3)N4Cc3ccc(F)c(F)c3)C2=O)cc1 (stereo unspecified)	Active	Active	Dose-dependent effect	13 µM	Active	Active	Active	23.8%	46.7%	63.9%
